Activity calls are given as the source filed them. The calls are words filed in the database; no cut-off is given here.
Key:
[1] = target: T1, Adenosine receptor A1 (Homo sapiens) (UniProt P30542); assay: Displacement of [3H]DPCPX from human adenosine A1 receptor expressed in HEK293 cell membranes at 1 uM after 90 mins relative to control
T1 sequence (whole entry): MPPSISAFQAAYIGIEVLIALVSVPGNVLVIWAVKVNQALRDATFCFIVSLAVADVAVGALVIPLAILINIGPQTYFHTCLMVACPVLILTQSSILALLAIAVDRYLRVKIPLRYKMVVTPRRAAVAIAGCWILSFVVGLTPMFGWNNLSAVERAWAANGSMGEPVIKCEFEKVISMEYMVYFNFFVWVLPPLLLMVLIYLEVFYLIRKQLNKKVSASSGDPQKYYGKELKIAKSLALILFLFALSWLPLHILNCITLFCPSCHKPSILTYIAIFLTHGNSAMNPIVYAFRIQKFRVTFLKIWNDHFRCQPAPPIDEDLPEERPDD
In short: (§1)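 Membranes from HEK-293 cells stably transfected with human receptor, pre-treated with adenosine deaminase. Radioligands: 1 nM [3H]DPCPX (A1), 1 nM [3H]ZM241385 (A2A), 1.6 nM [3H]MRS-1754 (A2B), 2 nM [3H]HEMADO (A3). Buffers: Tris pH 7.4 (A1, A2A, A3) or pH 6.5 (A2B), with ADA. Incubated 90 min at room temperature, then filtered. Nonspecific binding defined with 100 µM NECA. Ki from 8 concentrations run in triplicate.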

[2] = target: T2, Adenosine receptor A2b (Homo sapiens) (UniProt P29275); assay: Displacement of [3H]MRS-1754 from human adenosine A2B receptor expressed in HEK293 cell membranes at 1 uM after 90 mins relative to control; in short: as §1
T2 sequence (whole entry): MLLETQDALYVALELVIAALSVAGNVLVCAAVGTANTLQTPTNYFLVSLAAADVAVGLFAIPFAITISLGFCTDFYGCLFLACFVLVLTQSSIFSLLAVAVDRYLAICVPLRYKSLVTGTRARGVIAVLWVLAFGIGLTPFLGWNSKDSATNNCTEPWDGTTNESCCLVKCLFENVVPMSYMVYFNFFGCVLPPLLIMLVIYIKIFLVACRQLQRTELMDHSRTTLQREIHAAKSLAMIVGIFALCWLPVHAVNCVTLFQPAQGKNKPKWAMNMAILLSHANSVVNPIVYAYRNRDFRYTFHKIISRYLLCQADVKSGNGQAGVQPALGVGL

Adenosine receptor A2a = Adenosine receptor A2a (Homo sapiens, UniProt P29274); assay: Displacement of [3H]ZM241385 from human adenosine A2A receptor expressed in HEK293 cell membranes at 1 uM after 90 mins relative to control; in short: as §1
[3] = target: T3, Adenosine receptor A3 (Homo sapiens) (UniProt P0DMS8); assay: Displacement of [3H]HEMADO from human adenosine A3 receptor expressed in HEK293 cell membranes at 1 uM after 90 mins relative to control; in short: as §1
T3 sequence (whole entry): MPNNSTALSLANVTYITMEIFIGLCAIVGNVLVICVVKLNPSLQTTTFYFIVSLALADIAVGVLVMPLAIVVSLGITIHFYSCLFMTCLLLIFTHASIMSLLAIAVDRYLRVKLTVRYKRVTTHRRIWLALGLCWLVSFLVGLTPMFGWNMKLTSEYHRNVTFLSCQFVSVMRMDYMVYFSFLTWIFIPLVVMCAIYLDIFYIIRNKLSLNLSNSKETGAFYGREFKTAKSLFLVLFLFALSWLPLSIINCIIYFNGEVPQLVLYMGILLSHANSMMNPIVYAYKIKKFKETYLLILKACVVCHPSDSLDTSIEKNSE

Adenosine receptor A1 [4] = target: T4, Adenosine receptor A1 (Homo sapiens, UniProt P30542); assay: Displacement of [3H]DPCPX from human adenosine A1 receptor expressed in HEK293 cell membranes after 90 mins
T4 sequence (P30542 whole entry): T1 sequence (whole entry)

Liver [5] = assay: Metabolic stability in rat liver microsomes assessed as metabolic rate measured after 30 mins in presence of NADPH; assay type: ADME, microsome; conditions: 0.5 h
Liver [6] = assay: Metabolic stability in human liver microsomes assessed as metabolic rate measured after 30 mins in presence of NADPH; assay type: ADME, microsome; conditions: 0.5 h
[7] = Metabolic stability in rat liver microsomes assessed as parent compound remaining measured after 30 mins in presence of NADPH; assay type: ADME, microsome; conditions: read-out: Stability
[8] = Metabolic stability in human liver microsomes assessed as parent compound remaining measured after 30 mins in presence of NADPH; assay type: ADME, microsome; conditions: read-out: Stability
Adenosine receptor A1 [9] = target: T4, Adenosine receptor A1; assay: (§2) Antagonist activity at human adenosine A1 receptor expressed in HEK293 cells assessed as reduction in CPA-mediated inhibition of forskolin-stimulated cAMP level preincubated for 15 mins followed by CPA treatment for 15 mins and subsequent addition of forskolin measured after 30 mins by HTRF assay; assay type: functional, cell-based
Adenosine receptor A3 = target: T5, Adenosine receptor A3 (Homo sapiens, UniProt P0DMS8); assay: Displacement of [3H]HEMADO from human adenosine A3 receptor expressed in HEK293 cell membranes after 90 mins; in short: as §1
T5 sequence (P0DMS8 whole entry): T3 sequence (whole entry)

[10] = target: T1, Adenosine receptor A1 (Homo sapiens); assay: as §2, with “level at 30 uM” for “level”, “assay relative to control” for “assay”; assay type: functional, cell-based
In short: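 Overnight HEK-A1 or HEK-A2B cultures were treated with 1 U/mL ADA for 90 min at 37°C. Compound was added for 15 min, then agonist for 15 min (1 nM CPA for A1; 70 nM NECA for A2B) at room temperature in incomplete DMEM with ADA. Rolipram (20 µM) was included for A1 only. cAMP was read by HTRF.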

Rattus norvegicus [11] = assay: Diuretic activity in Wistar rat at 0.1 mg/kg, po via gavage measured after 4 hrs; assay type: functional, organism-based
In short: (§3)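 Male Wistar rats (250-300 g, n = 6) dosed orally at 5 mL/kg. Vehicles: DMAC 5%/NaOH/saline, or NMP 10%/PEG-400 20%/saline pH 12.0. Rats were then kept singly in metabolic cages without food or water for 4 h. Urine volume, Na+ and K+ were measured with a biochemistry analyser.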

Rattus norvegicus [12] = assay: Natriuretic activity in Wistar rat at 0.1 mg/kg, po via gavage measured after 4 hrs; assay type: functional, organism-based; in short: as §3

Sequence of Adenosine receptor A2a (P29274 whole entry): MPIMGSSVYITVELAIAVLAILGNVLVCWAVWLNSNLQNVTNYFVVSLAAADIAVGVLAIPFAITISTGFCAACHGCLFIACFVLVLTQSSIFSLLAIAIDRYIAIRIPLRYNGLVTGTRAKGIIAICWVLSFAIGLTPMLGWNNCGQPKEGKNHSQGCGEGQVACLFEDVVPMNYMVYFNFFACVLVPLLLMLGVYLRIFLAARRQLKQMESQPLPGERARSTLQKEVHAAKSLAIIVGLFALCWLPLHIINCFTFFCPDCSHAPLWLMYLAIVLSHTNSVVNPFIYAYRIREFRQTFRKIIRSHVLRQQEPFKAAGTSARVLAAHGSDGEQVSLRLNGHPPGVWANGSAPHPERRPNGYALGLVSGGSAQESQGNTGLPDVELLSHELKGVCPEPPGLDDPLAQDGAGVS

Structure (SMILES)	inhibition [2] [%]	inhibition (Adenosine receptor A2a) [%]	inhibition [3] [%]	Ki (Adenosine receptor A1 [4]) [nM]	also measured
CCCn1c(NCC(=O)O)nc2nc(C3CCCC3)[nH]c2c1=O	9	0	0		inhibition [1]: 72%
CCCn1c(Oc2ccc(S(N)(=O)=O)cc2)nc2nc(C3CCCC3)[nH]c2c1=O				> 1000	
CCCn1c(OC2CCN(C)C2)nc2nc(C3CCCC3)[nH]c2c1=O (configuration not stated)				> 1000	
C[C@]12CC[C@H]3[C@@H](CCC4=CC(=O)CC[C@@]43C)[C@@H]1CC[C@@H]2O [TESTOSTERONE]					Drug metabolism (Liver [5]): > 1.52 nmol/min/mg; Drug metabolism (Liver [6]): 0.05 nmol/min/mg; remaining at 0.5 h [7]: 2%; remaining at 0.5 h [8]: 84%
CCCn1c(OC2CCOCC2)nc2nc(C3CCCC3)[nH]c2c1=O	56	82	0	20	Ki (Adenosine receptor A1 [9]): 12 nM
COc1ccc(CCN(C)CCCC(C#N)(c2ccc(OC)c(OC)c2)C(C)C)cc1OC (configuration not stated)					remaining at 0.5 h [7]: 68%; remaining at 0.5 h [8]: 78%
CCCn1c(Oc2cccc(OC)c2)nc2nc(C3CCCC3)[nH]c2c1=O	70	36			IC50 (Adenosine receptor A3): 430 nM
CCCn1c(Oc2ccc3[nH]ccc3c2)nc2nc(C3CCCC3)[nH]c2c1=O	0	0	34	36	
CCCn1c(NCc2ccc(C)cc2)nc2nc(C3CCCC3)[nH]c2c1=O	6	0	24	27	
CCCn1c(-c2ccc(C(F)(F)F)cc2)nc2nc(C3CCCC3)[nH]c2c1=O	12	0	5		inhibition [1]: 70%
CCCn1c(Oc2cc(C)ccn2)nc2nc(C3CCCC3)[nH]c2c1=O				> 1000	
CCCn1c(-c2cccc(O)c2)nc2nc(C3CCCC3)[nH]c2c1=O	100	74		1	Ki (Adenosine receptor A1 [9]): 0.2 nM
CCCn1c(Oc2ccc(C)nc2)nc2nc(C3CCCC3)[nH]c2c1=O				630	
CCCn1c(NCc2cccc(Cl)c2)nc2nc(C3CCCC3)[nH]c2c1=O				120	
CCCn1c(Nc2cccc(F)c2)nc2nc(C3CCCC3)[nH]c2c1=O	16	31		4500	
CCCn1c(Oc2cccc(O)c2)nc2nc(C3CCCC3)[nH]c2c1=O	53	81	69	10.5	
CCCn1c(Oc2cccc(CC(=O)O)c2)nc2nc(C3CCCC3)[nH]c2c1=O				> 1000	
CCCn1c(-c2cccc(C(=O)O)c2)nc2nc(C3CCCC3)[nH]c2c1=O					inhibition [1]: inactive; inhibition [10]: < 50%
CCCn1c(Oc2cccc3cc[nH]c23)nc2nc(C3CCCC3)[nH]c2c1=O	42	25	40	5.5	Ki (Adenosine receptor A1 [9]): 5.6 nM

Structure (SMILES)	inhibition [2] [%]	inhibition (Adenosine receptor A2a) [%]	inhibition [3] [%]	Ki (Adenosine receptor A1 [4]) [nM]	also measured
CCCn1c(O[C@@H]2CCOC2)nc2nc(C3CCCC3)[nH]c2c1=O				50	
CCCn1c(Nc2ccccc2)nc2nc(C3CCCC3)[nH]c2c1=O				> 1000	
CCCn1c(Oc2ccc(C(N)=O)cc2)nc2nc(C3CCCC3)[nH]c2c1=O				> 1000	
CCCn1c(Nc2cccc(C(F)(F)F)c2)nc2nc(C3CCCC3)[nH]c2c1=O	5	27		370	
CCCn1c(O[C@H]2CCOC2)nc2nc(C3CCCC3)[nH]c2c1=O				85	
CCCn1c(-c2cccc(C(N)=O)c2)nc2nc(C3CCCC3)[nH]c2c1=O				> 1000	
CCCn1c(NCc2ccc(C(F)(F)F)cc2)nc2nc(C3CCCC3)[nH]c2c1=O	0	0	23	23	
CCCn1c(OC2CCCC2)nc2nc(C3CCCC3)[nH]c2c1=O	92	85	79	14	Ki (Adenosine receptor A1 [9]): 13 nM
CCCn1c(Oc2cccnc2Cl)nc2nc(C3CCCC3)[nH]c2c1=O				3.6	
CCCn1c(NCc2ccc(C(=O)O)cc2)nc2nc(C3CCCC3)[nH]c2c1=O	16	31			inhibition [1]: 54%
CCCn1c(=O)c2nc(C34CC5CC(CC3C5)C4)[nH]c2n(CCC)c1=O					Activity (Rattus norvegicus [11]): Active; Activity (Rattus norvegicus [12]): Active
CCCn1c(NCCO)nc2nc(C3CCCC3)[nH]c2c1=O	31	5	0		inhibition [1]: 36%
CCCn1c(Oc2cccc3[nH]ccc23)nc2nc(C3CCCC3)[nH]c2c1=O				74	
CCCn1c(Nc2ccc(F)cc2)nc2nc(C3CCCC3)[nH]c2c1=O	6	0	24	> 1000	
CCCn1c(Oc2cncc(Cl)c2)nc2nc(C3CCCC3)[nH]c2c1=O	37	22	76	12	Ki (Adenosine receptor A1 [9]): 2.2 nM
CCCn1c(Oc2cccc(C(F)(F)F)c2)nc2nc(C3CCCC3)[nH]c2c1=O	0	34	35	19	Ki (Adenosine receptor A1 [9]): 5.9 nM
CCCn1c(-c2cccc(C(F)(F)F)c2)nc2nc(C3CCCC3)[nH]c2c1=O	14	0	0		inhibition [1]: 100%; Ki (Adenosine receptor A1 [9]): 12 nM
CCCn1c(OC2CCOC2)nc2nc(C3CCCC3)[nH]c2c1=O (configuration not stated)				59	
